PostGolgi yeast: growth inhibition of a yeast mutant, post-Golgi transport screen; AID 739; post-Golgi transport phenotypic cell assay; 0.9% of 98,000 active; inhibition, % at 10 µM;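 further: yeast cells grown in 1536-well plates; yeast grown about 18 h at 30C before absorbance read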
Cav32 inh: human Cav3.2 channel inhibition, primary screen; AID 449739; 4% of 100,000 active; B-score at 10 µM; Cav3.2-expressing cells, Fluo-4 calcium fluorescence FDSS; hits give low values;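 active means single-dose well whose peak fluorescence ratio is a statistical outlier from its plate by either plate-standardised score or position-corrected B-score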
Target sequence (O95180 whole entry, looked up): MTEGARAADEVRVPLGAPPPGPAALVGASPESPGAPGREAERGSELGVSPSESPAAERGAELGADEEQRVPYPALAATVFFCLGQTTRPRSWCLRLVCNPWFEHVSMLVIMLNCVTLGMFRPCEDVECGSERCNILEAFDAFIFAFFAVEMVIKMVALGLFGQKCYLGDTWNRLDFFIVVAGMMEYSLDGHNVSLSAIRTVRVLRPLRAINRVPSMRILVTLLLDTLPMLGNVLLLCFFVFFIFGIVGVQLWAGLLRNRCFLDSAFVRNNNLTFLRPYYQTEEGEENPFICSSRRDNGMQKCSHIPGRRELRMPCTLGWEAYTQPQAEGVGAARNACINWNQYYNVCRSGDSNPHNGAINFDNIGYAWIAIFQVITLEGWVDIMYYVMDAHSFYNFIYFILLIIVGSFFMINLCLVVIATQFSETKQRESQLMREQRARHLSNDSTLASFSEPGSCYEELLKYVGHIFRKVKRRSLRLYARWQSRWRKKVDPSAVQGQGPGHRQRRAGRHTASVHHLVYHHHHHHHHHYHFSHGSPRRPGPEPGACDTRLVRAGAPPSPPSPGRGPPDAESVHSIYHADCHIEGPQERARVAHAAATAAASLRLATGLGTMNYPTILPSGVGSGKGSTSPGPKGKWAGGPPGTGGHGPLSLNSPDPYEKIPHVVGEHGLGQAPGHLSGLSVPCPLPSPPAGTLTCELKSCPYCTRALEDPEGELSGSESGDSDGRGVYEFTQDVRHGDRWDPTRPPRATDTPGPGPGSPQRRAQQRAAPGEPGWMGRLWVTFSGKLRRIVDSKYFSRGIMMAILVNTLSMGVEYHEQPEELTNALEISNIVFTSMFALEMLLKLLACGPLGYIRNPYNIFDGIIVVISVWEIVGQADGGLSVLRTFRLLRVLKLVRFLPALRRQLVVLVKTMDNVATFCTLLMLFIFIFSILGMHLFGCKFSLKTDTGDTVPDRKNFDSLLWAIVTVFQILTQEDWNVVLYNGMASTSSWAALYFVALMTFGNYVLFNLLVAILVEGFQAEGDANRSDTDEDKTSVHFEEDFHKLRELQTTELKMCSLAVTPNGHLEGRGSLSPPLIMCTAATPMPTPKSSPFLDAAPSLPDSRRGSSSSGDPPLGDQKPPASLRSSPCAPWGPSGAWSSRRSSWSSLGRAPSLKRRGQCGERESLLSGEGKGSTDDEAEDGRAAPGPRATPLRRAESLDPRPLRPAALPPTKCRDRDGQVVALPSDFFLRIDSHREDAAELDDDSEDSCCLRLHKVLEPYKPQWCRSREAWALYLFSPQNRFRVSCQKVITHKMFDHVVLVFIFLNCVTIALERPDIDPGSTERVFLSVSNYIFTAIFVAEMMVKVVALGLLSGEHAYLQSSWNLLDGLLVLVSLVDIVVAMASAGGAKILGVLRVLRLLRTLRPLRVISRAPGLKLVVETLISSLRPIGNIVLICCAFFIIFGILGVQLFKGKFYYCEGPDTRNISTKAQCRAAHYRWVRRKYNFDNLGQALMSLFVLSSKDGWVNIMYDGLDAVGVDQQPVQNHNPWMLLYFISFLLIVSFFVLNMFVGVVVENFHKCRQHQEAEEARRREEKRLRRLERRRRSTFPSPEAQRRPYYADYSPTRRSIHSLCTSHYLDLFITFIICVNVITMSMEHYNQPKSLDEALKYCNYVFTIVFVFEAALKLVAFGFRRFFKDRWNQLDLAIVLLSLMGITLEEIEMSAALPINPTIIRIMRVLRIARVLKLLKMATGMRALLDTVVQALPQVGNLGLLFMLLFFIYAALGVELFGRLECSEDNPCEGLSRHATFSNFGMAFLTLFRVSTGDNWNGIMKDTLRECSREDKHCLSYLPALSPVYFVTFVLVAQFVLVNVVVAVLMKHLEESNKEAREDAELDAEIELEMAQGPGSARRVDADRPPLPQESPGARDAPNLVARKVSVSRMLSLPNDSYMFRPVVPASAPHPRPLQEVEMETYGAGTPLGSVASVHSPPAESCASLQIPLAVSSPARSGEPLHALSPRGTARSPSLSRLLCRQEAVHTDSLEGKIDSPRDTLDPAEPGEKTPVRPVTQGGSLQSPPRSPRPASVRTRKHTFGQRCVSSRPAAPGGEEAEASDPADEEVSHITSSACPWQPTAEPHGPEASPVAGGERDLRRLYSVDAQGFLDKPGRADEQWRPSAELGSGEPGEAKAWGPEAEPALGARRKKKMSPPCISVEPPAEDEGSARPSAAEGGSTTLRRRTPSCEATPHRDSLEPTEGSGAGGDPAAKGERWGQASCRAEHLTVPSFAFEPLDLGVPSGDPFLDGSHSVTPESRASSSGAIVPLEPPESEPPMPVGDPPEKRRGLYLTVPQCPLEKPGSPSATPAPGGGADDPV
tolC growth inh: blocks growth of E. coli BW25113 tolC mutant. OD615. growth inhibition, % at 10 µM (by protocol). 2.2% of 65,000 active;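 active means growth inhibition at or above a cutoff equal to the mean over every tested compound plus 3 SD, cut at about 60% in these data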;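 further: growth measured after 20 h incubation at 37 °C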
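Assay system: tolC-deleted E. coli BW25113. Medium: kanamycin-containing LB broth (50 µg/mL). Dosing: 10 µM final, single dose. Timing: bacterial growth with compound for 20 h at 37 °C. Detection: A615 absorbance measurement. Read-out basis: growth inhibition in percent.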
Ecoli WT expand: E. coli BW25113 growth inhibition, expanded screen; OD600 absorbance; growth inhibition, % at 100 µM; 0.15% of 98,000 active;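 active means growth inhibition above about 50% at one test dose, limit read from the data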;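 further: growth measured after 20 h incubation at 37 °C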
PostGolgi ctrl: inhibits growth of the yeast control strain | 5% of 98,000 active | inhibition, % at 10 µM | efflux-deficient yeast background strain, growth absorbance A615, 16 h | AID 738
The depositor's hits bear a star; / = no result shown. Rows were chosen to be rich in hits. Some 8.4% of all compounds tested hit in one or more screens of this group. Unless noted, no stated cut-off is given here; in the data, active means inhibition above about 30%; inactive means the rest.

SMILES	PostGolgi yeast	Cav32 inh	tolC growth inh	Ecoli WT expand	PostGolgi ctrl
CSc1ccccc1C(=O)NC1CCCCCC1	1	0.3	/	7	-5
COc1cc(NC(=O)c2c(-c3ccccc3Cl)noc2C)c2ncccc2c1	/	/	17	/	/
N#Cc1c(NC(=O)c2ccncc2)sc2c1CCC2	2	-0.19	9	-6	31*
CN(C)CCNC(=O)c1ccc(CS(=O)(=O)c2ccc(Br)cc2)o1	/	1.4	-10	/	/
CC(C)(C)c1ccc(OCCC(=O)NC2=NCCS2)cc1	-16	0.039	/	-3	19
CCc1ccc(C(=O)COC(=O)C(Cc2ccccc2)NC(=O)c2ccc(Cl)cc2)cc1 (configuration not stated)	10	-4.8*	/	-14	5
CCOC(=O)c1ccc(NC(=O)CC2C(=O)N(c3ccc(F)cc3)C(=O)N2CCC(C)C)cc1 (configuration not stated)	-5	-4.5*	/	-12	2
CCOCCCn1c(=NC(=O)c2cccnc2)c(C(=O)OCC)cc2c(=O)n3ccccc3nc21	26	4.2*	7	3	6
C/C(CCc1oc2ccccc2c1-c1ccc(C)o1)=N/O	12	/	98*	8	47*
O=C(NCC(c1cccnc1)N1CCN(c2ccccc2)CC1)C1CCCCC1 (configuration not stated)	46*	0.2	-18	5	7
Oc1c(Cl)cc(Cl)cc1CNc1ccc(Br)cn1	5	0.36	-8	-3	11
CCNCCNc1ccc(Cl)cc1[N+](=O)[O-]	/	0.32	/	/	/
CCc1nc2c(cnn2-c2ccc(Cl)cc2)c(=O)n1-c1ccc(OC)cc1	4	-0.027	6	-11	49*
CC(=O)O[C@H]1C2OC(=O)C(C)=C2[C@@H]2OC(=O)[C@]3(CCC4OC41C)OC23 (some centres not stated)	/	-0.0065	/	/	/
Cc1ccccc1NC(=O)c1ccc(-c2ccc(Cl)cc2Cl)o1	-1	-7.5*	/	-24	54*
O=C1C(Cl)=C(NCC2CCCO2)C(=O)N1c1ccccc1 (configuration not stated)	4	-0.057	-18	-1	18
Cc1ccc(C(=O)NCCNc2ccc(Cl)cc2[N+](=O)[O-])o1	2	-1.1	/	23	31*
C/C=C/Cn1c(SCCCc2ccccc2)nc2c1c(=O)[nH]c(=O)n2C	5	-2	40	-4	41*
O=C(CC(=O)c1ccccc1O)c1ccc(F)cc1	8	-2.5	/	8	58*
COc1ccccc1N1CCN(CC(=O)Nc2cc(F)ccc2C)CC1	-3	-3.7	1	-1	-1
COCC(=O)Nc1nc2ccc(C)cc2s1	-2	-0.19	-7	7	7
Cc1nn(Cc2ccccc2)c(C)c1NC(=O)CSc1nc2sc3c(c2c(=O)n1C)CCC3	/	0.54	4	/	/
O=C(Nc1ccccc1)N(CCc1nc2ccccc2[nH]1)C1CCCC1	-2	-2.6	43	9	-3
Cc1ccc(CCNC(=O)c2nnn(-c3cc(C)cc(C)c3)c2N)cc1	-8	-0.65	-8	-5	-9
COc1cccc(OC)c1OCCCc1c(C)n[nH]c1C	3	0.24	13	3	-6
SMILES	PostGolgi yeast	Cav32 inh	tolC growth inh	Ecoli WT expand	PostGolgi ctrl
O=C(Nc1ccc(F)cc1)N(CCCN1CCOCC1)Cc1cc2cc3c(cc2[nH]c1=O)OCCO3	2	0.5	8	-1	40*
CCOC(=O)C(NC(=O)c1ccc(F)cc1)(Nc1nnc(C)s1)C(F)(F)F (configuration not stated)	1	0.45	-23	2	30*
CCN(Cc1ccccc1)C(c1ccc(C(F)(F)F)cc1)c1nnnn1C(C)(C)C (configuration not stated)	/	-4.4*	/	/	/
Cc1cc(NC(=O)CSc2nc(-c3cccs3)cc(C(F)(F)F)n2)no1	-6	0.48	-17	-7	1
Cc1cc(NC(=O)CSc2ncccn2)no1	/	0.33	/	/	/
C#Cc1ccc([C@H]2C=C(C(=O)OCC=C)O[C@@H](OCCCCO)C2)cc1	/	-0.051	/	/	/
CCCc1cc(=O)oc2cc(C)cc(OC(=O)c3ccco3)c12	-5	0.14	13	-7	13
CC(=O)Nc1cccc(Oc2cc(C#N)c(C#N)cc2N2CCCCCC2)c1	25	-1.9	36	-14	19
CN1C(=O)c2cccc(NCCCN3C(=O)c4ccccc4C3=O)c2C1=O	3	-2	-23	-4	6
N#CC1=C(N)OC2=C(C(=O)CCC2)C1Cc1ccccc1 (configuration not stated)	/	0.18	2	/	/
CN1CCc2c(n(CC(O)CN3C(=O)c4ccccc4S3(=O)=O)c3ccccc23)C1=O (configuration not stated)	1	-1.8	8	-1	17
CCOC(=O)c1c(C=O)c(C)n(Cc2ccc(C)cc2)c1C	16	-6.1*	/	9	26
Cc1cc(C(C)(C)C)ccc1OCCN1CCCC1	67*	1	/	9	29
Cc1ccc(C)c(S(=O)(=O)C(C#N)c2nc3ccccc3nc2N2CCOCC2)c1 (configuration not stated)	-3	-0.58	70*	1	4
COc1cc(/C=C(/C(=O)c2cccs2)c2nc3ccccc3[nH]2)ccc1O	2	-2.3	/	-6	6
COCC(=O)N/N=C/c1ccc(Sc2nc3ccccc3s2)o1	-4	-3.6	/	8	3
O=C(NC(=O)N1CCN(c2cccc(Cl)c2)CC1)c1ccccc1	5	0.2	-2	-10	0
Cc1ccc(C2CC(c3ccccc3Cl)n3nc(N)nc3N2)cc1 (configuration not stated)	1	-0.26	25	-2	40*
O=C(CCn1nc(-c2ccc(Cl)cc2)c2ccccc2c1=O)NCCN1CCOCC1	-3	0.72	/	4	12
O=C1CC(c2ccccc2)Cc2nc3ncnn3cc21 (configuration not stated)	2	-0.1	/	6	2
CCOC(=O)C1=NN(c2ccccc2)C2(S1)SC(C(C)=O)=C(C)N2c1ccccc1 (configuration not stated)	-2	-4.8*	/	-19	29
CCn1c(SCc2ccc(C)cc2)nnc1C1CCN(S(=O)(=O)c2ccc(OC)cc2)CC1	1	-4.8*	/	-15	15
Cc1ccc(C(=O)C(OC(=O)CN2C(=O)c3ccccc3C2=O)c2ccccc2)cc1C (configuration not stated)	-7	-5.1*	/	-9	6
Cc1ccc2cc(CCNC(=O)c3ccc(Br)o3)c(=O)[nH]c2c1	21	/	46	9	101*
O=C(Nc1ccc(Cl)cn1)C1CCCN1S(=O)(=O)c1cccc2ccccc12 (configuration not stated)	-3	-3.1	/	-17	50*
CN1C(=O)CSC1=NCC12CC3CC(CC(C3)C1)C2	28	-0.025	/	-2	23
COC(=O)CN(c1nc(C)c(Br)c(OC)n1)S(=O)(=O)c1ccc(C)cc1	3	-5.5*	-18	-15	30

Screening results: PubChem BioAssay, several laboratories
